Results from ChEMBL document CHEMBL1124575, “Water-soluble third generation antitumor platinum complexes, [2,2-bis (aminomethyl)-1,3-propanediol-N,N']-[1,1-cyclobutanedicarboxylato (2-)-O,O']platinum(II) and [1,1-cyclobutanedicarboxylato(2-)-O,O'] [tetrahydro-4H-pyran-4,4-dimethanamine-N,N']platinum(II)” (J Med Chem, 1989).
The source made the active and inactive calls. The rule behind the calls is not given here.

Experiments:
[1] = test system: B16; assay: Antitumor activity against murine tumor cells B16 in C57BC mice administered 12.5 mg/Kg intraperitoneally on days 1-9 relative to tumor inoculation; assay type: functional; settings: Mus musculus
Procedure, shortened: (§1)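 B16 melanoma in C57BC/6 mice, propagated per National Cancer Institute protocols. Drug given ip daily on days 1-9 after tumor inoculation, with observation for 60 days. Read-out is % increase in life span (ILS) over controls. ILS >25% counts as active. Treatment cutting ILS or body weight by >15% versus controls is rated toxic.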

[2] = test system: P388; assay: Antitumor activity against murine tumor cells, P388 in BDF1 mice administered 100 mg/kg intraperitoneally on days 1,5, and 9 relative to tumor inoculation; assay type: functional, organism-based; parameters: dose 100 mg/kg; settings: Mus musculus, at 100 mg/kg
Procedure, shortened: (§2)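 L1210, cisplatin-resistant L1210 and P388 leukemias implanted in BDF1 mice and maintained per National Cancer Institute protocols. Drug given ip on days 1, 5 and 9 after inoculation, with 30-day observation. The end point is % ILS versus controls, with >25% needed for activity. Reduction of ILS or body weight by >15% is rated toxic.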

[3] = test system: Colon 26; assay: Antitumor activity against murine tumor cells Colon 26 in BALB / C mice administered 50 mg/Kg intraperitoneally on days 1,5, and 9 relative to tumor inoculation; assay type: functional, cell-based; settings: Mus musculus
Procedure, shortened: (§3)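 Colon 26 carcinoma grown in Balb/C mice following National Cancer Institute protocols. Intraperitoneal dosing on days 1, 5 and 9 after tumor inoculation, with survival followed for 30 days. Activity is scored as % ILS over control mice, and ILS >25% is required. Toxicity is a >15% drop in ILS or body weight versus controls.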

[4] = test system: L1210; assay: Antitumor activity against murine tumor cells L1210 in BDF1 mice administered 100 mg/kg intraperitoneally on days 1,5, and 9 relative to tumor inoculation; assay type: functional, organism-based; parameters: dose 100 mg/kg; settings: Mus musculus, at 100 mg/kg; procedure, shortened: as §2
[5] = test system: L1210; assay: Antitumor activity against murine tumor cells L1210 cisplatin resistant leukemia in BDF1 mice administered mg/Kg intraperitoneally on days 1,5, and 9 relative to tumor inoculation; Inactive; assay type: functional; settings: Mus musculus; procedure, shortened: as §2
[6] = test system: Mus musculus; assay: Percent tumor weight inhibition (TWI) in athymic mice at an optimal dose of 50 mg/kg in […] cells; assay type: functional, organism-based; parameters: dose 50 mg/kg
[7] = test system: MX1; assay: Percent tumor weight inhibition (TWI) in athymic mice at an optimal dose of 50 mg/kg in breast MX-1 cells; assay type: functional, organism-based; parameters: dose 50 mg/kg; settings: Mus musculus
[8] = test system: M5076; assay: Antitumor activity against murine tumor cells M5076 in BDF1 mice administered 3 mg/Kg intraperitoneally on days 1,5, and 9 relative to tumor inoculation; assay type: functional; settings: Mus musculus
[9] = test system: L1210; assay: Antitumor activity against murine tumor cells L1210 in BDF1 mice administered 3.1 mg/kg intraperitoneally on days 1,5, and 9 relative to tumor inoculation; assay type: functional, organism-based; parameters: dose 3.1 mg/kg; settings: Mus musculus, at 3.1 mg/kg; procedure, shortened: as §2
[10] = test system: L1210; assay: Antitumor activity against murine tumor cells L1210 in BDF1 mice administered 6.2 mg/kg intraperitoneally on days 1,5, and 9 relative to tumor inoculation; assay type: functional, organism-based; parameters: dose 6.2 mg/kg; settings: Mus musculus, at 6.2 mg/kg; procedure, shortened: as §2
[11] = test system: B16; assay: Antitumor activity against murine tumor cells B16 in C57BC mice administered 6 mg/kg intraperitoneally on days 1-9 relative to tumor inoculation; assay type: functional, organism-based; parameters: dose 6 mg/kg; settings: Mus musculus, at 6 mg/kg; procedure, shortened: as §1
[12] = test system: B16; assay: Antitumor activity against murine tumor cells B16 in C57BC mice administered 0.4 mg/Kg intraperitoneally on days 1-9 relative to tumor inoculation; assay type: functional; settings: Mus musculus; procedure, shortened: as §1
[13] = test system: L1210; assay: Antitumor activity against murine tumor cells L1210 in BDF1 mice administered 1.5 mg/kg intraperitoneally on days 1,5, and 9 relative to tumor inoculation; assay type: functional, organism-based; parameters: dose 1.5 mg/kg; settings: Mus musculus, at 1.5 mg/kg; procedure, shortened: as §2
[14] = test system: P388; assay: Antitumor activity against murine tumor cells, P388 in BDF1 mice administered 3.2 mg/Kg intraperitoneally on days 1,5, and 9 relative to tumor inoculation; assay type: functional; settings: Mus musculus; procedure, shortened: as §2
[15] = test system: P388; assay: Antitumor activity against murine tumor cells, P388 in BDF1 mice administered 6.2 mg/Kg intraperitoneally on days 1,5, and 9 relative to tumor inoculation; assay type: functional; settings: Mus musculus; procedure, shortened: as §2
[16] = test system: Colon 26; assay: Antitumor activity against murine tumor cells Colon 26 in BALB / C mice administered 0.8 mg/Kg intraperitoneally on days 1,5, and 9 relative to tumor inoculation; assay type: functional; settings: Mus musculus; procedure, shortened: as §3
[17] = test system: Colon 26; assay: Antitumor activity against murine tumor cells Colon 26 in BALB / C mice administered 3.1 mg/Kg intraperitoneally on days 1,5, and 9 relative to tumor inoculation; assay type: functional; settings: Mus musculus; procedure, shortened: as §3
[18] = test system: B16; assay: Antitumor activity against murine tumor cells B16 in C57BC mice administered 1.5 mg/Kg intraperitoneally on days 1-9 relative to tumor inoculation; assay type: functional; settings: Mus musculus; procedure, shortened: as §1
[19] = test system: B16; assay: Antitumor activity against murine tumor cells B16 in C57BC mice administered 0.2 mg/Kg intraperitoneally on days 1-9 relative to tumor inoculation; assay type: functional; settings: Mus musculus; procedure, shortened: as §1
[20] = test system: B16; assay: Antitumor activity against murine tumor cells B16 in C57BC mice administered 0.4 mg/kg intraperitoneally on days 1-9 relative to tumor inoculation; assay type: functional, organism-based; parameters: dose 0.4 mg/kg; settings: Mus musculus, at 0.4 mg/kg; procedure, shortened: as §1
[21] = test system: Colon 26; assay: Antitumor activity against murine tumor cells Colon 26 in BALB / C mice administered 1 mg/Kg intraperitoneally on days 1,5, and 9 relative to tumor inoculation; assay type: functional; settings: Mus musculus; procedure, shortened: as §3
[22] = test system: MX1; assay: Percent tumor weight inhibition (TWI) in athymic mice at an optimal dose of 3 mg/kg in breast MX-1 cells; assay type: functional, organism-based; parameters: dose 3 mg/kg; settings: Mus musculus
[23] = test system: L1210; assay: Antitumor activity against murine tumor cells L1210 cisplatin resistant leukemia in BDF1 mice administered mg/Kg intraperitoneally on days 1,5, and 9 relative to tumor inoculation; In active; assay type: functional; settings: Mus musculus; procedure, shortened: as §2
[24] = test system: Mus musculus; assay: Percent tumor weight inhibition (TWI) in athymic mice at an optimal dose of 3 mg/kg in […] cells; assay type: functional, organism-based; parameters: dose 3 mg/kg
[25] = test system: P388; assay: Antitumor activity against murine tumor cells, P388 in BDF1 mice administered 3 mg/kg intraperitoneally on days 1,5, and 9 relative to tumor inoculation; assay type: functional, organism-based; parameters: dose 3 mg/kg; settings: Mus musculus, at 3 mg/kg; procedure, shortened: as §2
[26] = Solubility in water; assay type: physicochemical; settings: buffer

CARBOPLATIN
Increase [1]: 43% | Increase [2]: 144% | Increase [3]: 85% | Increase [4]: 35% | Increase [5]: inactive | TWI [6]: 200% | TWI [7]: 90%

cis-Diamminedichloroplatinum (II) complex [listing 1 of 3 here]
Increase [8]: 128% | Increase [9]: 39% | Increase [10]: 50% | Increase [11]: 53% | Increase [12]: 43% | Increase [13]: 38% | Increase [14]: 173% | Increase [15]: 136% | Increase [16]: 39% | Increase [17]: 59% | Increase [18]: 36% | Increase [19]: 43%

CISPLATIN
Increase [10]: 96% | Increase [20]: 36% | Increase [21]: 47% | TWI [22]: 86% | Increase [23]: inactive | TWI [24]: 200% | Increase [25]: 140%

cis-Diamminedichloroplatinum (II) complex [listing 2 of 3 here]
S [26]: 0.3 mg/mL

cis-Diamminedichloroplatinum (II) complex [listing 3 of 3 here]
S [26]: 1 mg/mL
